Laboratory results published in ChEMBL document CHEMBL2331121, “Design, synthesis, and pharmacological characterization of N- and O-substituted 5,6,7,8-tetrahydro-4H-isoxazolo[4,5-d]azepin-3-ol analogues: novel 5-HT(2A)/5-HT(2C) receptor agonists with pro-cognitive properties” (J Med Chem, 2013).
Activity calls are given as the source filed them. The rule behind the calls is not given here.

Legend:
[1] = biological target: T1, 5-hydroxytryptamine receptor 2A (Homo sapiens, UniProt P28223); assay: Agonist activity at human 5HT2A receptor expressed in HEK293 cells assessed as induction of intracellular calcium release by fluorescence assay relative to 5HT; type: functional, cell-based
Summary of the method: (§1)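 Stable polyclonal 5-HT2A or 5-HT2C HEK293 cells seeded on poly-D-lysine plates (6 × 10⁴ cells/well). Next day loaded with Fluo-4/AM for 1 h at 37 °C in HBSS/20 mM HEPES/1 mM CaCl₂/1 mM MgCl₂/2.5 mM probenecid, pH 7.4. Fluorescence (485 ex/525 em) recorded before and up to 90 s after agonist. Response relative to 5-HT on the same plate. Duplicate, at least three times.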

[2] = biological target: T2, 5-hydroxytryptamine receptor 2C (Rattus norvegicus) (UniProt P08909); assay: Displacement of [125I]-N-(p-I-Bn)-THAZ from 5HT2C receptor in rat hippocampal membrane after 1 hr by scintillation counting analysis; type: cell membranes; conditions: Hippocampus
T2 sequence (whole entry): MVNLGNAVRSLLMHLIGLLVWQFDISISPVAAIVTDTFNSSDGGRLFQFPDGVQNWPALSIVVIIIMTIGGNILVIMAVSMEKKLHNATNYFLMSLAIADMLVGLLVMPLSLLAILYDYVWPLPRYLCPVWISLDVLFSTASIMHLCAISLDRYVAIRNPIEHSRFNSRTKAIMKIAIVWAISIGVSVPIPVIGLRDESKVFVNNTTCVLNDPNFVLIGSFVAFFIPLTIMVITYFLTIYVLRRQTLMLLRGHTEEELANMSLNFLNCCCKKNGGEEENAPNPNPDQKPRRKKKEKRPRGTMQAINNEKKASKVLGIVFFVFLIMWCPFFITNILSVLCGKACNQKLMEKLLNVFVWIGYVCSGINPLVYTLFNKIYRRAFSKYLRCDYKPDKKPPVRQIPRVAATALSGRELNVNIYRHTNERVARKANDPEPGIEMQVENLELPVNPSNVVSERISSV

[3] = biological target: T1, 5-hydroxytryptamine receptor 2A; assay: Ratio of EC50 for human 5HT2A receptor by calcium fiux-based fluorescence assay to EC50 for 5HT2A by IP1 accumulation-based TR-FRET assay; type: functional
Mus musculus [4] = assay: Procognitive effect in C57Bl/6J mouse assessed as number of familiar arm entry at 0.43 mg/kg, po administered 30 mins prior to acquisition trial measured after 24 hrs in presence of SB242084; type: functional
Summary of the method: (§2)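 Male C57Bl/6J mice aged 8 weeks, two-trial place recognition Y-maze. 3 min acquisition with two arms open; 24 h ITI; 3 min retention with all three arms open. Drug given po 30 min before acquisition, vehicle 10% HP-βCD. SB242084 2.1 mg/kg co-administered where stated; doses as free base. Readouts are % distance, arm entries and time in each arm. Familiar arms pooled; one-way ANOVA.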

Mus musculus [5] = assay: Procognitive effect in C57Bl/6J mouse assessed as time spent in novel arm at 0.43 mg/kg, po administered 30 mins prior to acquisition trial measured after 24 hrs by Y-maze test; type: functional; summary of the method: as §2
[6] = biological target: T3, 5-hydroxytryptamine receptor 2C (Homo sapiens) (UniProt P28335); assay: Agonist activity at human 5HT2C receptor expressed in HEK293 cells assessed as accumulation of IP1 incubated for 1 hr at 37 degC followed by 15 mins at RT by TR-FRET assay relative to 5HT; type: functional, cell-based
T3 sequence (whole entry): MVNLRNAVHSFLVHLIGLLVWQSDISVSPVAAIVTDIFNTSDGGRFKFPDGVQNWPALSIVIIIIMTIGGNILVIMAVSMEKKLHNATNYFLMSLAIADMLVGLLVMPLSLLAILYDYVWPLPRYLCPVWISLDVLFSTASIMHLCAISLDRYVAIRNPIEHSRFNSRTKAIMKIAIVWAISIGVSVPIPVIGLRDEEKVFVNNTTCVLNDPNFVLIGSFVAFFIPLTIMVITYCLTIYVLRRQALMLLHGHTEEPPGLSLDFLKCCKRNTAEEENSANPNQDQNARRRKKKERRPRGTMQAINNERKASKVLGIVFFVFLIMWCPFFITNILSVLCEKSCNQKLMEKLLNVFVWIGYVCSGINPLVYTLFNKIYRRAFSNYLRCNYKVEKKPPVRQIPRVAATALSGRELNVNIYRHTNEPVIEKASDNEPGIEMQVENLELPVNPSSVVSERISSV
Summary of the method: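 Polyclonal HEK293 lines stably expressing human 5-HT2A (variant 1) or 5-HT2C (INI isoform), detached and suspended at 1 × 10⁷ cells/mL in HBSS with 20 mM HEPES, 1 mM CaCl₂, 1 mM MgCl₂, pH 7.4. Ligands in buffer with 40 mM LiCl. Incubated 1 h at 37 °C, then 15 min RT. IP1 read by HTRF 665/615 ratio. Triplicate, at least four times.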

[7] = biological target: T1, 5-hydroxytryptamine receptor 2A; assay: Agonist activity at human 5HT2A receptor expressed in HEK293 cells assessed as induction of intracellular calcium release measured for 90 secs by fluorescence assay; type: functional, cell-based; conditions: read-out: EC50
[8] = biological target: T1, 5-hydroxytryptamine receptor 2A; assay: Agonist activity at human 5HT2A receptor expressed in HEK293 cells assessed as accumulation of IP1 incubated for 1 hr at 37 degC followed by 15 mins at RT by TR-FRET assay; type: functional, cell-based
Mus musculus [9] = assay: Procognitive effect in C57Bl/6J mouse assessed as distance traveled in the familiar arm at 0.43 mg/kg, po administered 30 mins prior to acquisition trial measured after 24 hrs by Y-maze test (Rvb =31.5 +/- 2.9%); type: functional; summary of the method: as §2
Mus musculus [10] = assay: Procognitive effect in C57Bl/6J mouse assessed as number of familiar arm entry at 0.43 mg/kg, po administered 30 mins prior to acquisition trial measured after 24 hrs by Y-maze test; type: functional; summary of the method: as §2
[11] = biological target: T3, 5-hydroxytryptamine receptor 2C (Homo sapiens); assay: Ratio of EC50 for human 5HT2C receptor by calcium fiux-based fluorescence assay to […] accumulation-based TR-FRET assay; type: functional
[12] = biological target: T2, 5-hydroxytryptamine receptor 2C (Rattus norvegicus); assay: Displacement of [125I]-N-(p-I-Bn)-THAZ from 5HT2C in Sprague-Dawley rat hippocampal membrane at 100 uM after 40 mins by autoradiography; type: tissue-based; conditions: Hippocampus
[13] = biological target: T2, 5-hydroxytryptamine receptor 2C (Rattus norvegicus); assay: Displacement of [125I]-N-(p-I-Bn)-THAZ from 5HT2C receptor in rat cerebellum membrane after 1 hr by scintillation counting analysis; type: cell membranes
[14] = biological target: T3, 5-hydroxytryptamine receptor 2C (Homo sapiens); assay: Agonist activity at human 5HT2C receptor expressed in HEK293 cells assessed as induction of intracellular calcium release by fluorescence assay relative to 5HT; type: functional, cell-based; summary of the method: as §1

T1 sequence (P28223 whole entry): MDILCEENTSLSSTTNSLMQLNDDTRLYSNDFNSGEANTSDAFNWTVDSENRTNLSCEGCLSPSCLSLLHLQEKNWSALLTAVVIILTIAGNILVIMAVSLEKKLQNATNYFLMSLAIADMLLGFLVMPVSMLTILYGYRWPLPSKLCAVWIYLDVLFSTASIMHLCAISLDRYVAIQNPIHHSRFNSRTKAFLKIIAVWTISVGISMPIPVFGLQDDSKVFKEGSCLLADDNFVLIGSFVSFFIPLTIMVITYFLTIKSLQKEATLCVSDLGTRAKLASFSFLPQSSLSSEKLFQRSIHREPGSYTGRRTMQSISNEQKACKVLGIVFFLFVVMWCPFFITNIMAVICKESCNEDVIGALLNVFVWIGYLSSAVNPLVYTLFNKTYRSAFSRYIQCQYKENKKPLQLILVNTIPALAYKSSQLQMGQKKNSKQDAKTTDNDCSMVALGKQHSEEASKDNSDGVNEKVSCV

## O=c1c2c(on1Cc1ccccc1)CCNCC2
[1]
  Emax: 80%
[2]
  Activity: inactive
[3]
  Ratio EC50: 2
Mus musculus [4]
  Activity: 33.6%
Mus musculus [5]
  Activity: 38.8%
[6]
  Emax: 92%
[7]
  EC50: 550 nM
[8]
  EC50: 2400 nM
Mus musculus [9]
  Activity: 29.8%
Mus musculus [10]
  Activity: 30.8%
[11]
  Ratio EC50: 2
[12]
  Activity: inactive
[13]
  Activity: inactive
[14]
  Emax: 90%
